Test results published in BindingDB's records for PubMed 35512565 (Baylor College of Medicine, 2022).

Molecular target: Histone acetyltransferase p300 (Homo sapiens, UniProt Q09472)
Assay: Inhibition of human p300 HAT domain (1195 to 1673 residues) using histone H3 peptide and acetyl-coA as substrates preincubated for 10 mins followed by substrate addition and measured after 30 mins by beckman scintillation counting analysis
Procedure, shortened: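 Recombinant human p300 HAT domain (10 nM) was preincubated with a dilution series of inhibitor for 10 min at 25 °C in 50 mM phosphate buffer, pH 7.0, with 0.01% Brij-35. The reaction was started with histone H3(1-21) peptide (20 μM) and Ac-CoA (1 μM ³H-Ac-CoA plus 19 μM unlabelled) and run 30 min at 25 °C. It was stopped with formic acid, spotted on P81 paper, washed 3× with 50 mM NaHCO₃, and counted by scintillation. IC50 came from a sigmoidal fit, mean of ≥3 experiments.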

Sequence of Histone acetyltransferase p300 (Q09472 whole entry, the tested form may be a part): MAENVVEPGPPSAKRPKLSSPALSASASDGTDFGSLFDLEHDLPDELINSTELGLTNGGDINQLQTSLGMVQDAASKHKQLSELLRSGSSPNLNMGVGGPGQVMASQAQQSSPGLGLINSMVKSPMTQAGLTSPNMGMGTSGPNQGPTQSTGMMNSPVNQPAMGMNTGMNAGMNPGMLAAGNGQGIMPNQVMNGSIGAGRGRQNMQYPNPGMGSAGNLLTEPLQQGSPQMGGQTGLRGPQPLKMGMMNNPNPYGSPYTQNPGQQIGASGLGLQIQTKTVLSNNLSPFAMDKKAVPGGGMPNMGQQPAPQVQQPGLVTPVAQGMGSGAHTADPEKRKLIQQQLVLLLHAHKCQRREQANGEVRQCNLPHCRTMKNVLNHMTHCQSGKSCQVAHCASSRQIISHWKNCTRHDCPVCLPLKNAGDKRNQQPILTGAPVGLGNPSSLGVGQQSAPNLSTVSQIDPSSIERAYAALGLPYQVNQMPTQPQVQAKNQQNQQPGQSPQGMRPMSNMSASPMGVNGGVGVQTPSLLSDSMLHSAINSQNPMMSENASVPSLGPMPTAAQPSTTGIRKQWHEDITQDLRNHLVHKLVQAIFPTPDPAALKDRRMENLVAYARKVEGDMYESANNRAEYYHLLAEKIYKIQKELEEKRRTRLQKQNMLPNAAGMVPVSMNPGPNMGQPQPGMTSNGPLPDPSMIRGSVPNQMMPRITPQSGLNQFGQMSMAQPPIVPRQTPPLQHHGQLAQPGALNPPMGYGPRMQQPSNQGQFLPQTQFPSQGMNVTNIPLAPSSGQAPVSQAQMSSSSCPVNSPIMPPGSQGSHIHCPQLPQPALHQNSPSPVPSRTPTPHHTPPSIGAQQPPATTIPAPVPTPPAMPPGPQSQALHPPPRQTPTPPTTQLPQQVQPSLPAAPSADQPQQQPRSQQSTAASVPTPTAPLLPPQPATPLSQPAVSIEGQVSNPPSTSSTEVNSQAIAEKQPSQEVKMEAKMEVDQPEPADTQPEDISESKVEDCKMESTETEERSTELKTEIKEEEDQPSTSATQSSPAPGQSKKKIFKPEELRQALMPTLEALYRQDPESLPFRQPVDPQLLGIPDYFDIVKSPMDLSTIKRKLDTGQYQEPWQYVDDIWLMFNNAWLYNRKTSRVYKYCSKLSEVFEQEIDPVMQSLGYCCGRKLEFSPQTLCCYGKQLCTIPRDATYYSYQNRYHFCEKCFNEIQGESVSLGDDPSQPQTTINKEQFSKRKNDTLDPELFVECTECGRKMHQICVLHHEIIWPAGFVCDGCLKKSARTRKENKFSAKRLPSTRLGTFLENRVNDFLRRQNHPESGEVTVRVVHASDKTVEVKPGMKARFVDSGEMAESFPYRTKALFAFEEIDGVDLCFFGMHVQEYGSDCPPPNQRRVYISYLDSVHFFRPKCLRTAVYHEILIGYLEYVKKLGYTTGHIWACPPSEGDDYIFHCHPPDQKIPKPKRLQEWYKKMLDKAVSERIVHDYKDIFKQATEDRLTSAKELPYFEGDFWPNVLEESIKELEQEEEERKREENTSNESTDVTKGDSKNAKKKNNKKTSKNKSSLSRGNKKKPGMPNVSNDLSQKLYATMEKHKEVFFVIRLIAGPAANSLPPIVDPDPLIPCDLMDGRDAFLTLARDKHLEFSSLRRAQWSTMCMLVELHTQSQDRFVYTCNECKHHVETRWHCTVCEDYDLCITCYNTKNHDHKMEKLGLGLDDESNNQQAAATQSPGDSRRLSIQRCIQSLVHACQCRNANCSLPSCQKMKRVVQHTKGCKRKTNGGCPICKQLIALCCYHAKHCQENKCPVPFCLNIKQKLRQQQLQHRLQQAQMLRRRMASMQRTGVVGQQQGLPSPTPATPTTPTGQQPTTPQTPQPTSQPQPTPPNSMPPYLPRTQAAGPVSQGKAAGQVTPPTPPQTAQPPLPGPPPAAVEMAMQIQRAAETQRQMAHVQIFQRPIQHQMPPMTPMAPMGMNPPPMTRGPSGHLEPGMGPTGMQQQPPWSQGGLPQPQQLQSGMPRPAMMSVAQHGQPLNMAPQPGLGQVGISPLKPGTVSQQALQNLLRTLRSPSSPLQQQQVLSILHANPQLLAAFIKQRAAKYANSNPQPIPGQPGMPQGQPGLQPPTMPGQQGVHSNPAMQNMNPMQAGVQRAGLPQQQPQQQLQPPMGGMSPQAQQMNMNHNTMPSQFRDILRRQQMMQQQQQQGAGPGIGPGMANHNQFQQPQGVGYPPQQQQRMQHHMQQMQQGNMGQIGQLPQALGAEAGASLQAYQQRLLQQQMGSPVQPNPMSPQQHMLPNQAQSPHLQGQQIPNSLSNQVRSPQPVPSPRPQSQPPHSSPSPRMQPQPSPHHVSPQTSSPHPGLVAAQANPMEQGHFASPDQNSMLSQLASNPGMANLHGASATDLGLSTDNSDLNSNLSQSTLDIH

IC50: 10 µM
Compound: Brc1ccc(-c2ncc(OCC3CCNCC3)nc2-c2ccc(Br)c(Br)c2)cc1Br
